According to ChEMBL document CHEMBL4017522, “Stilbene Boronic Acids Form a Covalent Bond with Human Transthyretin and Inhibit Its Aggregation” (J Med Chem, 2017):
Active and inactive are the calls of the source. No cut-off for these calls is given here.

Tests used:
Transthyretin [1] = biological target: T1, Transthyretin (Homo sapiens, UniProt P02766); experiment: Inhibition human wild type TTR expressed in Escherichia coli BL-21 assessed as fibril formation at 14.4 uM incubated for 30 mins after 96 hrs by light scattering method relative to control; parameters: scale not given: the % may be the effect or the level left
Procedure, shortened: (§1)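 Ligand (7.2 or 14.4 μM) preincubated 30 min with TTR tetramers (7.2 μM, wild-type or V30M), then diluted twofold into 50 mM sodium acetate, pH 4.4, 100 mM KCl. Turbidity read as A400 at 0 and 96 h, four replicates; percent fibril formation = ligand-well A400 gain over DMF vehicle-well gain ×100, standard deviations propagated.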

Transthyretin [2] = biological target: T1, Transthyretin; experiment: Competitive binding affinity to human wild type TTR expressed in Escherichia coli BL-21 assessed as equilibrium dissociation constant of second site in presence of ANS by spectrofluorometer
Transthyretin [3] = biological target: T1, Transthyretin; experiment: Inhibition of human wild type TTR expressed in Escherichia coli BL-21 assessed as fibril formation at 7.2 uM incubated for 30 mins measured after 96 hrs by light scattering method relative to control; parameters: scale not given: the % may be the effect or the level left; procedure, shortened: as §1
[4] = tested on: Transthyretin (Homo sapiens), P02766 [V50M]; experiment: Inhibition of human TTR V30M mutant expressed in Escherichia coli BL-21 assessed as fibril formation at 7.2 uM incubated for 30 mins measured after 96 hrs by light scattering method relative to control; parameters: scale not given: the % may be the effect or the level left
[5] = tested on: Transthyretin (Homo sapiens), P02766 [V50M]; experiment: Inhibition of human TTR V30M mutant expressed in Escherichia coli BL-21 assessed as fibril formation at 14.4 uM incubated for 30 mins measured after 96 hrs by light scattering method relative to control; parameters: scale not given: the % may be the effect or the level left
Transthyretin [6] = biological target: T1, Transthyretin; experiment: Reversible binding affinity to human wild type TTR expressed in Escherichia coli BL-21 at 360 uM by mass spectrometry

Structure (SMILES)	Activity (Transthyretin [1]) [%]	Kd (Transthyretin [2]) [nM]	Activity (Transthyretin [3]) [%]	Activity [4] [%]	Activity [5] [%]	Activity (Transthyretin [6])
OB(O)c1ccc(/C=C/c2cc(O)cc(O)c2)cc1	9	470	21	48	23	–
Oc1ccc(/C=C/c2ccc(O)cc2Cl)c(Cl)c1	12	820	30	62	27	–
O=C(O)c1ccc2nc(-c3cc(Cl)cc(Cl)c3)oc2c1	0	–	22	5	8	–
OB(O)c1ccc(/C=C/c2ccc(B(O)O)cc2Cl)c(Cl)c1	3	470	20	32	8	Active
Oc1cc(O)cc(/C=C/c2ccc(O)cc2Cl)c1	7	730	22	44	14	–
OB(O)c1cccc(/C=C/c2ccc(B(O)O)cc2Cl)c1	10	–	26	54	16	–
O=C(O)c1cccc(/C=C/c2ccc(B(O)O)cc2Cl)c1	4	450	16	32	10	–
O=C(O)c1cccc(/C=C/c2ccc(O)cc2Cl)c1	3	470	21	41	9	–
O=C(O)c1cccc(/C=C/c2ccc(O)cc2)c1	77	1800	75	112	120	–
OB(O)c1ccc(/C=C/c2cc(O)cc(O)c2)c(Cl)c1	4	440	19	36	12	–
Oc1ccc(/C=C/c2cc(O)cc(O)c2)cc1 [RESVERATROL]	9	470	28	–	–	–
O=C(O)c1cccc(/C=C/c2ccc(B(O)O)cc2)c1	11	990	21	48	28	–
